In ChEMBL document CHEMBL1759942, “Synthesis and biological activity of 2-(bis((1,3,4-oxadiazolyl/1,3,4-thiadiazolyl)methylthio)methylene)malononitriles” (2011) one finds zone of inhibition, inhibition and MIC data, which are given here for 5 molecules.

≈ marks a conversion by molar mass, not a printed value.

Holding throughout (assay type): functional
Assay [1] concerns Escherichia coli. Nature of the assay: Antibacterial activity against Escherichia coli assessed as zone of inhibition at 100 ug/ml after 24 hrs by disc diffusion method. As to conditions: read-out: DIZ. In short, it runs like this: (§1)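 Agar disc diffusion on nutrient agar plates pre-inoculated separately with each bacterium. Sterile 6 mm paper discs were moistened with compound solution in DMSO at 100 or 200 per disc and placed on the plates. Plates were incubated at 37 °C, and growth-inhibition zone diameter was measured after 24 h. Chloramphenicol served as the reference drug.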
A general note: In agar diffusion tests the substance spreads into inoculated agar from a disc or well.

For assay [2], the system named is Klebsiella pneumoniae. Nature of the assay: Antibacterial activity against Klebsiella pneumoniae assessed as zone of inhibition at 100 ug/ml after 24 hrs by disc diffusion method. The settings on record: read-out: DIZ. An outline of the steps: as §1
The subject of assay [3] is Curvularia lunata. Nature of the assay: Antifungal activity against Curvularia lunata assessed as zone of inhibition at 100 ug/ml after 48 hrs by disc diffusion method. The settings on record: read-out: DIZ. In short, it runs like this: (§2)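 Fungi were grown on potato dextrose agar at 25 °C for 3 days, and spore suspensions were adjusted to 10⁶ spores/ml. In the disc diffusion test, inoculated plates received 6 mm paper discs moistened with compound in DMSO at 100 or 200 per disc. Plates were incubated at 37 °C, and inhibition zone diameter was read at 48 h. Ketoconazole was the standard.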

Assay [4] deals with Staphylococcus aureus. Briefly: Antibacterial activity against Staphylococcus aureus assessed as zone of inhibition at 200 ug/ml after 24 hrs by disc diffusion method. As to conditions: read-out: DIZ. In short, it runs like this: as §1
For assay [5], the system named is Bacillus subtilis. Briefly: Antibacterial activity against Bacillus subtilis assessed as zone of inhibition at 100 ug/ml after 24 hrs by disc diffusion method. As to conditions: read-out: DIZ. An outline of the steps:
as §1

Assay [6] has as its system Radical scavenging activity. Briefly: Antioxidant activity against DPPH free radical scavenging activity at 100 uM after 20 mins by spectrophotometric analysis at pH 7.5. An outline of the steps: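 DPPH assay: compound solutions at 100 were added to DPPH at 100 in dioxane/methanol and held at ambient temperature for 20 min. Absorbance was read at 517 nm, and the test–control difference was expressed as percent DPPH radical scavenging.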
(Loss of DPPH colour is used to gauge radical scavenging.)

In assay [7] the test system is Fusarium solani. Briefly: Antifungal activity against Fusarium solani assessed as zone of inhibition at 200 ug/ml after 48 hrs by disc diffusion method. The settings on record: read-out: DIZ. An outline of the steps: as §2
Assay [8] is described as follows: Antioxidant activity against nitric oxide scavenging activity at 100 uM after 120 mins by spectrophotometric analysis at pH 7.4. In short, it runs like this: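 Nitric oxide scavenging: test compounds at 100 in dioxane/methanol were incubated at 25 °C for 120 min, with a solvent-only control. At intervals, 0.5 ml samples were mixed with an equal volume of Griess reagent (1% sulfanilamide, 0.1% N-naphthylethylenediamine dihydrochloride, 2% o-phosphoric acid). Absorbance of the azo chromophore was then measured.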

Assay [9] has as its system Escherichia coli. Briefly: Antibacterial activity against Escherichia coli assessed as zone of inhibition at 200 ug/ml after 24 hrs by disc diffusion method. As to conditions: read-out: DIZ. In short, it runs like this: as §1
In assay [10] the test system is Aspergillus niger. Briefly: Antifungal activity against Aspergillus niger assessed as zone of inhibition at 100 ug/ml after 48 hrs by disc diffusion method. As to conditions: read-out: DIZ. In short, it runs like this: as §2
The subject of assay [11] is Fusarium solani. Nature of the assay: Antifungal activity against Fusarium solani assessed as zone of inhibition at 100 ug/ml after 48 hrs by disc diffusion method. The settings on record: read-out: DIZ. In short, it runs like this:
as §2

Assay [12] concerns Klebsiella pneumoniae. Briefly: Antibacterial activity against Klebsiella pneumoniae assessed as zone of inhibition at 200 ug/ml after 24 hrs by disc diffusion method. The settings on record: read-out: DIZ. An outline of the steps:
as §1

Assay [13] deals with Aspergillus niger. Nature of the assay: Antifungal activity against Aspergillus niger assessed as zone of inhibition at 200 ug/ml after 48 hrs by disc diffusion method. As to conditions: read-out: DIZ. An outline of the steps:
as §2

For assay [14], the system named is Bacillus subtilis. Briefly: Antibacterial activity against Bacillus subtilis assessed as zone of inhibition at 200 ug/ml after 24 hrs by disc diffusion method. The settings on record: read-out: DIZ. In short, it runs like this:
as §1

Assay [15] has as its system Curvularia lunata. Nature of the assay: Antifungal activity against Curvularia lunata assessed as zone of inhibition at 200 ug/ml after 48 hrs by disc diffusion method. The settings on record: read-out: DIZ. An outline of the steps:
as §2

Assay [16] deals with Staphylococcus aureus. Nature of the assay: Antibacterial activity against Staphylococcus aureus assessed as zone of inhibition at 100 ug/ml after 24 hrs by disc diffusion method. As to conditions: read-out: DIZ. In short, it runs like this:
as §1

The test system of assay [17] is Klebsiella pneumoniae. Nature of the assay: Antibacterial activity against Klebsiella pneumoniae after 24 hrs by microdilution method. In short, it runs like this:
(§3)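 MIC by microdilution susceptibility testing in tubes. Incubation was at 36 °C for 24 h (bacteria) or 48 h (fungi). MIC was recorded as the lowest compound concentration giving no turbidity, i.e. no visible growth. Chloramphenicol was the antibacterial reference and ketoconazole the antifungal standard.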
A general note: In broth dilution the organism is exposed to a series of concentrations in liquid medium.

Assay [18] relates to Fusarium solani. Nature of the assay: Antifungal activity against Fusarium solani after 48 hrs by microdilution method. An outline of the steps:
as §3

Assay [19] has as its system Curvularia lunata. Briefly: Antifungal activity against Curvularia lunata after 48 hrs by microdilution method. In short, it runs like this: as §3
In assay [20] the test system is Escherichia coli. Nature of the assay: Antibacterial activity against Escherichia coli after 24 hrs by microdilution method. In short, it runs like this:
as §3

In assay [21] the test system is Aspergillus niger. Briefly: Antifungal activity against Aspergillus niger after 48 hrs by microdilution method. In short, it runs like this:
as §3

Assay [22] concerns Bacillus subtilis. Briefly: Antibacterial activity against Bacillus subtilis after 24 hrs by microdilution method. In short, it runs like this:
as §3

Assay [23] relates to Staphylococcus aureus. Nature of the assay: Antibacterial activity against Staphylococcus aureus after 24 hrs by microdilution method. An outline of the steps: as §3

Consider `Cc1ccc(-c2nnc(CSC(SCc3nnc(-c4ccc(C)cc4)s3)=C(C#N)C#N)s2)cc1`, for which the zone of inhibition at 100 µg/mL amounted to 17 mm in the assay on Escherichia coli [1]; 18 mm in the assay on Klebsiella pneumoniae [2]; 25 mm with Curvularia lunata [3]; 19 mm in the assay on Bacillus subtilis [5]; 18 mm in the assay with Aspergillus niger [10]; 23 mm with Fusarium solani [11]. Besides, in the assay with Staphylococcus aureus [16], the zone of inhibition at 100 µg/mL was 19 mm. Besides, the zone of inhibition at 200 µg/mL turned out to be 25 mm in the assay on Staphylococcus aureus [4]; 25 mm in the assay with Fusarium solani [7]; 24 mm with Escherichia coli [9]; 22 mm in the assay with Klebsiella pneumoniae [12]; 21 mm in the assay with Aspergillus niger [13]; 24 mm in the assay on Bacillus subtilis [14]. Further, the zone of inhibition at 200 µg/mL with Curvularia lunata [15] turned out to be 26 mm. Also, the results for the inhibition in assay [6] and in assay [8] were 21.6% and 22.3%, respectively.

As to `CCOC(=O)CSC(SCC(=O)OCC)=C(C#N)C#N`, the zone of inhibition at 100 µg/mL with Escherichia coli [1] came to 7 mm; in the assay on Curvularia lunata [3], 12 mm; with Bacillus subtilis [5] it was 12 mm; in the assay with Aspergillus niger [10], 9 mm; with Fusarium solani [11], 13 mm; in the assay on Staphylococcus aureus [16], 10 mm. Further, the zone of inhibition at 200 µg/mL with Staphylococcus aureus [4] is 14 mm; with Fusarium solani [7], 15 mm; in the assay with Escherichia coli [9], 9 mm; in the assay with Klebsiella pneumoniae [12], 8 mm; in the assay with Aspergillus niger [13], 12 mm; with Bacillus subtilis [14], 14 mm. Besides, in the assay on Curvularia lunata [15], the zone of inhibition at 200 µg/mL worked out at 15 mm. Moreover, the inhibition (in general, the drop in the measured response relative to a control, in per cent) in assay [6] was 46.3%; in [8] it was 45.8%.

For `Cc1ccc(-c2nnc(CSC(SCc3nnc(-c4ccc(C)cc4)o3)=C(C#N)C#N)o2)cc1`, the zone of inhibition at 100 µg/mL in the assay with Curvularia lunata [3] was determined as 13 mm; in the assay on Bacillus subtilis [5], 10 mm; in the assay with Aspergillus niger [10], 10 mm; in the assay on Fusarium solani [11], 15 mm; in the assay on Staphylococcus aureus [16], 10 mm. For the same molecule, the zone of inhibition at 200 µg/mL was found to be 13 mm with Staphylococcus aureus [4]; 17 mm in the assay on Fusarium solani [7]; 11 mm in the assay on Klebsiella pneumoniae [12]; 11 mm with Aspergillus niger [13]; 12 mm with Bacillus subtilis [14]; 14 mm in the assay with Curvularia lunata [15]. Also, the inhibition in assay [6] was determined as 52.5%; in assay [8], 54.3%.

Consider `N#CC(C#N)=C(SCc1nnc(-c2ccc(Cl)cc2)s1)SCc1nnc(-c2ccc(Cl)cc2)s1`, for which the zone of inhibition at 100 µg/mL with Escherichia coli [1] came out at 25 mm; in the assay with Klebsiella pneumoniae [2], 23 mm; in the assay with Curvularia lunata [3], 32 mm; with Bacillus subtilis [5] it was 30 mm; in the assay on Aspergillus niger [10], 26 mm; in the assay with Fusarium solani [11], 30 mm. Besides, in the assay on Staphylococcus aureus [16], the zone of inhibition at 100 µg/mL was 32 mm. The zone of inhibition at 200 µg/mL is 35 mm in the assay on Staphylococcus aureus [4]; 32 mm in the assay with Fusarium solani [7]; 26 mm with Escherichia coli [9]; 25 mm in the assay on Klebsiella pneumoniae [12]; 29 mm in the assay on Aspergillus niger [13]; 32 mm with Bacillus subtilis [14]. Also, the zone of inhibition at 200 µg/mL in the assay on Curvularia lunata [15] is 34 mm. Besides, the MIC – broadly, the least concentration at which growth counts as inhibited – against Klebsiella pneumoniae [17] stood at 200 µg/mL (≈ 357 µM); with Fusarium solani [18], 50 µg/mL (≈ 89.4 µM); against Curvularia lunata [19], 50 µg/mL (≈ 89.4 µM); against Escherichia coli [20] it was 200 µg/mL (≈ 357 µM); in the assay with Aspergillus niger [21], 100 µg/mL (≈ 179 µM); in the assay with Bacillus subtilis [22], 50 µg/mL (≈ 89.4 µM). Moreover, the minimum inhibitory concentration (MIC) in the assay on Staphylococcus aureus [23] stood at 100 µg/mL (≈ 179 µM). Further, the inhibition in assay [6] turned out to be 30.2%; in assay [8], 29.4%.

Regarding `N#CC(C#N)=C(SCc1nnc(-c2ccc(Cl)cc2)o1)SCc1nnc(-c2ccc(Cl)cc2)o1`, the zone of inhibition at 100 µg/mL in the assay with Escherichia coli [1] was 8 mm; in the assay with Klebsiella pneumoniae [2], 8 mm; with Curvularia lunata [3], 16 mm; in the assay with Bacillus subtilis [5] it was 13 mm; with Aspergillus niger [10], 14 mm; with Fusarium solani [11], 20 mm. Further, the zone of inhibition at 100 µg/mL in the assay with Staphylococcus aureus [16] amounted to 16 mm. The zone of inhibition at 200 µg/mL with Staphylococcus aureus [4] came out at 20 mm; in the assay on Fusarium solani [7], 22 mm; in the assay with Escherichia coli [9], 11 mm; with Klebsiella pneumoniae [12] it was 12 mm; with Aspergillus niger [13], 17 mm; in the assay on Bacillus subtilis [14] it was 16 mm. For the same molecule, in the assay with Curvularia lunata [15], the zone of inhibition at 200 µg/mL is 19 mm. The inhibition came to 73.7% in assay [6] and 72.5% in assay [8].
